Data on 1 compound can be found in ChEMBL document CHEMBL1152365, “First experimental identification of Ras-inhibitor binding interface using a water-soluble Ras ligand” (Bioorg Med Chem Lett, 2009).

Data set [1] relates to NIH3T3. Put plainly: Antiproliferative activity against mouse NIH/3T3 cells assessed as morphological changes at 150 uM after 48 hrs. Type of data set: functional, cell-based.
Data set [2] has as its target GTPase HRas (Homo sapiens) (UniProt P01112). Put plainly: Binding affinity to H-Ras(1-166) expressed in BL21 De3 Escherichia coli by isothermal titration calorimetric study. (In general: Isothermal titration calorimetry measures the heat released or taken up as one component is titrated into another.)
Data set [3] in a line: Chemical stability at neutral pH by TLC analysis. It counts as physicochemical. A digest of the protocol: (§1)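 Stability assessed by TLC and HPLC after storage at neutral pH for months.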
A short description of data set [4]: Solubility in TRIS buffer. Type of data set: physicochemical.
Data set [5] relates to NIH3T3. Put plainly: Antiproliferative activity against mouse NIH/3T3 cells at 150 uM after 24 hrs by coulter counter. It counts as functional, cell-based.
Data set [6] can be described thus: Solubility in water. It counts as physicochemical. The conditions noted are these: buffer.
Data set [7] concerns NIH3T3. The experiment in a line: Antiproliferative activity against mouse NIH/3T3 cells at 450 uM after 24 hrs by coulter counter. It counts as functional, cell-based.
Data set [8] has as its target GTPase HRas (Homo sapiens) (UniProt P01112). Put plainly: Binding affinity to H-Ras expressed in BL21 De3 Escherichia coli assessed as damage to protein structure by circular dichroism.
The target is the same in data set [9]. Put plainly: Binding affinity to hexa-histidine tagged H-Ras.GDP(1-166) expressed in BL21 De3 Escherichia coli by NMR binding experiment.
Data set [10] in a line: Chemical stability at neutral pH by HPLC analysis. It counts as physicochemical. In outline:
as §1

Data set [11] concerns the target T1, Ras-specific guanine nucleotide-releasing factor 1 (Homo sapiens) (UniProt Q13972).
T1 sequence (whole entry): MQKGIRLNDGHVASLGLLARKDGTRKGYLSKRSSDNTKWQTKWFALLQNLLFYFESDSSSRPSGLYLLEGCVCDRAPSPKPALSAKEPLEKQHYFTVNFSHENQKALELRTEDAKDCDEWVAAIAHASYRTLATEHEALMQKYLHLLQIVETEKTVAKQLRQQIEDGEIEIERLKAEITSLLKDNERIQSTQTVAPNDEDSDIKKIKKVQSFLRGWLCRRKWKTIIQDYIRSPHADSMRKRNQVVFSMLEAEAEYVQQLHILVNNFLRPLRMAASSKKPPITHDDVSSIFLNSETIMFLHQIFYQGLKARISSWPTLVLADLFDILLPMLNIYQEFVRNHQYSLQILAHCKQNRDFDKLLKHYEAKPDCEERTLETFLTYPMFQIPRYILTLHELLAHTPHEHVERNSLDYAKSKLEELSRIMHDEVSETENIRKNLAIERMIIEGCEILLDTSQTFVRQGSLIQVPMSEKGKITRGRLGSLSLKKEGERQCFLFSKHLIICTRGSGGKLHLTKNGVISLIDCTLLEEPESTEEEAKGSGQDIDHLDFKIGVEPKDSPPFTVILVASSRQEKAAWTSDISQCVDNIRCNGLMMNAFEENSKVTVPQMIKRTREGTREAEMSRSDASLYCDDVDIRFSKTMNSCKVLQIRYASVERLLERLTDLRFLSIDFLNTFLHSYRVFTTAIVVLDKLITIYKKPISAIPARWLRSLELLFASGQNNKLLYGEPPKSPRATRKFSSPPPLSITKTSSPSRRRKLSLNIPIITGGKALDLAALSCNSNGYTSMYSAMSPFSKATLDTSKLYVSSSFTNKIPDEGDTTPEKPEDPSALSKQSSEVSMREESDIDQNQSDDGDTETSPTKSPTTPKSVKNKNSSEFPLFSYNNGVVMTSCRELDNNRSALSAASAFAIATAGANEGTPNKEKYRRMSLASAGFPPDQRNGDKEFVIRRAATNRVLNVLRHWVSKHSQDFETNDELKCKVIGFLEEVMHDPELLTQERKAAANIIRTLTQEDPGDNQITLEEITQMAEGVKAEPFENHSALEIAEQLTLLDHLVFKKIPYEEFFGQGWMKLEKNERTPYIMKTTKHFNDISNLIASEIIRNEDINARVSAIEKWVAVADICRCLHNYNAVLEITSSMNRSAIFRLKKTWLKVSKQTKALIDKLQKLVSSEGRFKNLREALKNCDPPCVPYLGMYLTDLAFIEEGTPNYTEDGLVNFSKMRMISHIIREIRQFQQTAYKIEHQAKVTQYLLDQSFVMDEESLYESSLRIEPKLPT
The experiment in a line: Inhibition of GST-tagged Ras-GRF1-catalyzed exchange of bound GDP on histidine-tagged recombinant H-Ras expressed in Escherichia coli M15 at 100 uM by luminescence spectrometry. In outline: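 GDP-to-mantGDP exchange measured on 0.25 µM H-Ras·GDP with […] mantGDP and 0.0625 µM RasGRF1, with compound at 0, 50, 100, 250 or 500 µM. Fluorescence read every second for at least 1500 s. Initial rate taken as first derivative at time 0 and normalized to the no-compound control set at 100. Mean of at least three independent experiments.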

Data set [12] addresses GTPase HRas (Homo sapiens) (UniProt P01112). Put plainly: Binding affinity to H-Ras expressed in BL21 De3 Escherichia coli assessed as induction of protein denaturation by circular dichroism. On the technique in general: CD spectra are sensitive to the conformation of chiral molecules.

Activity calls are given as the source filed them. The calls are words filed in the database; no cut-off is given here.

Sequence of GTPase HRas (Homo sapiens) (P01112 whole entry, looked up): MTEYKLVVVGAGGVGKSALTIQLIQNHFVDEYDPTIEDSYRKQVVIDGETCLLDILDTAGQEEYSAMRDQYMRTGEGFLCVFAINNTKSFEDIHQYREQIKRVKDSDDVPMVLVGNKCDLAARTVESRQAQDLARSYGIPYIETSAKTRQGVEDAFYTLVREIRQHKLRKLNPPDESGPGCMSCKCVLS

In general, inhibition refers to the share of the control response that was lost under treatment. `OC[C@H]1O[C@@H](N(Cc2ccc(O)c(O)c2)OCc2ccccc2)[C@H](O)[C@@H](O)[C@@H]1O`: the result (in the data set with NIH3T3 [1]; in the data set on NIH3T3 [5]; in the data set on NIH3T3 [7]; in [9]) was Active. The Activity in [2] was 37 µM. In addition, the Stability result in data set [3] and in data set [10] was “Stable” throughout. Further, the solubility result in data set [4] and in [6] was “Soluble” each time. Also, the result in [8] and in [12] was inactive. The inhibition in [11] was 50%.
